Assay results pooled from the literature.
Target: Serine/threonine-protein kinase 16 (STK16, Homo sapiens, UniProt O75716)

For F[C@@H]1CCN(c2nccc(-c3cnn4ncccc34)n2)C1, the remaining binding was 100% (binding; 1 µM).
The remaining binding of COc1cnc(Nc2cccc(S(N)(=O)=O)c2)nc1N1CCN(c2ccccc2)C(=O)C1 is reported as 30% (binding, competition with immobilised ligand; 1 µM).
With CCC(=O)N[C@@H]1CC[C@H](C(=O)N(C)c2ccc(-c3nc4ccccc4o3)cc2)C1 the remaining binding was 100% (cell-free assay, competition with immobilised ligand; 1 µM).
With COc1cc(Nc2nccc(-c3cnn4nc(OC)ccc34)n2)cc(C(F)(F)F)c1 the remaining binding was 53% (binding, competition with immobilised ligand; 1 µM).
Nc1ncc2c(n1)-c1c([nH]c3ccc(C#CC4CC4)cc13)CCCC2 gave a remaining binding of 100% (binding, competition with immobilised ligand; 1 µM).
With CO[C@@H](C)c1c(Nc2ccc([C@H](N(C)C(=O)C3CCS(=O)(=O)CC3)C(F)(F)F)cc2)cnc2cc(Cl)nn12 the remaining binding was 75% (cell-free assay, competition with immobilised ligand; 1 µM).
For O=C(NCC1CCOCC1)c1n[nH]cc1NC(=O)c1c(F)cccc1F, the remaining binding was 91% (binding, competition with immobilised ligand; 1 µM).
With Cc1cnn2ncc(-c3ccnc(N(C)C)n3)c2c1 the remaining binding was 91% (binding; 1 µM).
The remaining binding of CN(C)C(=O)Cn1cc(-c2nc([C@@](C)(c3ccc(-c4cnc(N)nc4)cc3)C3CC3)no2)cn1 is reported as 100% (cell-free assay, competition with immobilised ligand; 1 µM).
With CN(C)c1nccc(-c2cnc3ncccn23)n1 the remaining binding was 92% (binding; 1 µM).
O=C(NCCCN1CCOCC1)c1ccc(Nc2nccc(-c3cc4ccccc4s3)n2)cc1 has a remaining binding of 32% (binding, competition with immobilised ligand; 1 µM).
CN(C)c1nccc(-c2cnn3ncccc23)n1 gave a remaining binding of 87% (binding; 1 µM).
CCN1CCN(Cc2ccc(C(=O)Nc3ccc(C)c(Oc4ccc5c(c4)CC(=O)N5)c3)cc2C(F)(F)F)CC1 gave a remaining binding of 100% (binding, competition with immobilised ligand; 1 µM).
For O=C(c1ccc(Nc2ncc(Cl)c(-c3cc4ccccc4s3)n2)cc1)N1CCC(N2CCCC2)CC1, the remaining binding was 5.6% (binding, competition with immobilised ligand; 1 µM).
For CN(C)CC#Cc1ccc(OCCCc2sc(N3CCc4cccc(C(=O)Nc5nc6ccccc6s5)c4C3)nc2C(=O)O)c(F)c1, the remaining binding was 92% (cell-free assay, competition with immobilised ligand; 1 µM).
With CC1CCCN1c1nccc(-c2cnn3ncccc23)n1 (stereo not drawn) the remaining binding was 86% (binding; 1 µM).
The remaining binding of O=C(c1ccc(Nc2nccc(-c3cc4ccccc4s3)n2)cc1)N1CCC(N2CCCC2)CC1 is reported as 18% (binding, competition with immobilised ligand; 1 µM).
The remaining binding of CCCCN(CCCC)C(=O)CN1C[C@H](c2cc(OC)c3c(c2)OCO3)[C@@H](C(=O)O)[C@@H]1CC(C)(C)CCC is reported as 100% (cell-free assay, competition with immobilised ligand; 1 µM).
N[C@H]1CCN(c2nccc(-c3cnn4ncccc34)n2)C1 has a remaining binding of 91% (binding; 1 µM).
O=C(N1CCS(=O)(=O)CC1)N1C[C@H](c2ccc(OC(F)(F)F)cc2)C[C@H](c2nc(C3CC3)no2)C1 gave a remaining binding of 100% (cell-free assay, competition with immobilised ligand; 1 µM).
The remaining binding of c1cncc(-c2cccc(Nc3nccc(NC4CCCCC4)n3)c2)c1 is reported as 42% (binding, competition with immobilised ligand; 10 µM).
